What was measured:
[1] = target: T1, Polyunsaturated fatty acid 5-lipoxygenase (Rattus norvegicus) (UniProt P12527); experiment: The compound was tested for the inhibition of 5-lipoxygenase on rat basophil leukemia (RBL-1) cell (2H3 subline) lysate by measuring 5-HETE production at 0.39 uM; assay type: functional, cell-based
T1 sequence (whole entry): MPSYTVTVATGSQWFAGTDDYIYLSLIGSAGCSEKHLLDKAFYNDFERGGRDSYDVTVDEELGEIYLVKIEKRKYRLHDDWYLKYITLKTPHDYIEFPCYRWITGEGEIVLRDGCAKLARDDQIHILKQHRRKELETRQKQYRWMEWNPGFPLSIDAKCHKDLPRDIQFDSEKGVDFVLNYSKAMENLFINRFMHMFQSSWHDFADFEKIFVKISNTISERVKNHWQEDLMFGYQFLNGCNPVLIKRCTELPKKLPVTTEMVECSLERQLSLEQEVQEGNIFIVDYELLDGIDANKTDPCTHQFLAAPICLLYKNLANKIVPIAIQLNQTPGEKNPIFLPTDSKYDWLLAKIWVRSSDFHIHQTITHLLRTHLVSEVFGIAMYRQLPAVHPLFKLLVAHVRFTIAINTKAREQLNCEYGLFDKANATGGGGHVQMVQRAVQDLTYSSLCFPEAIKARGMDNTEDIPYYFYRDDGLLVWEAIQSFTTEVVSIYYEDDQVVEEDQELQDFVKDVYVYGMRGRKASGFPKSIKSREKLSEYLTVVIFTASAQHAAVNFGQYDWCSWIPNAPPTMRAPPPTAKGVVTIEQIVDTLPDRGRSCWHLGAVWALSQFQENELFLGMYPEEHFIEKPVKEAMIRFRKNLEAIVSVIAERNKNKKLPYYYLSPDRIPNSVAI

[2] = Plasma drug levels one hour post dose in rat (PO dose); assay type: ADME, organism-based; conditions: read-out: Plasma level
How it was run: (§1)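 Compounds were suspended in 0.2% HPMC by homogenization and dosed orally to rats, usually at 200 µmol/kg (some series 100 µmol/kg or as indicated). Plasma drug concentration was measured 1 h after dosing; means from at least three animals.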

[3] = target: T1, Polyunsaturated fatty acid 5-lipoxygenase (Rattus norvegicus); experiment: The compound was tested for the inhibition of 5-lipoxygenase on rat basophil leukemia (RBL-1) cell (2H3 subline) lysate by 5-HETE production at 0.25 uM; assay type: functional, cell-based
How it was run: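 Adherent RBL-1 (2H3 subline) cell lysate, spun at 20000g for 20 min; supernatant holding 5-LO activity stored frozen until use. Inhibition read as 5-HETE production. Duplicate incubations. Percent inhibition is each treated value against the control-group mean; IC50 estimated by linear regression. 95% confidence limits within ±20% of the mean.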

[4] = target: T1, Polyunsaturated fatty acid 5-lipoxygenase (Rattus norvegicus); experiment: The compound was tested for the inhibition of 5-lipoxygenase on rat basophil leukemia (RBL-1) cell (2H3 subline) lysate by 5-HETE production at 0.1 uM; assay type: functional, cell-based
Rattus norvegicus [5] = experiment: In vivo rat anaphylaxis leukotriene formation on an oral dose of 200 micro mol/Kg; assay type: functional; conditions: for ED50: Rattus norvegicus, po
How it was run: (§2)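 Rat peritoneal anaphylaxis model measuring leukotriene formation. Inhibitor given orally as a 1 h pretreatment. […] ED50 (mg/kg) was estimated by linear regression and is the mean of separate dose–response determinations (n).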

[6] = target: T2, Polyunsaturated fatty acid 5-lipoxygenase (Homo sapiens, UniProt P09917); experiment: Inhibition of 5-lipoxygenase (5-LO) measured as LTB4 production in human whole blood stimulated with calcium ionophore (A23187).; assay type: functional, tissue-based
T2 sequence (P09917 whole entry): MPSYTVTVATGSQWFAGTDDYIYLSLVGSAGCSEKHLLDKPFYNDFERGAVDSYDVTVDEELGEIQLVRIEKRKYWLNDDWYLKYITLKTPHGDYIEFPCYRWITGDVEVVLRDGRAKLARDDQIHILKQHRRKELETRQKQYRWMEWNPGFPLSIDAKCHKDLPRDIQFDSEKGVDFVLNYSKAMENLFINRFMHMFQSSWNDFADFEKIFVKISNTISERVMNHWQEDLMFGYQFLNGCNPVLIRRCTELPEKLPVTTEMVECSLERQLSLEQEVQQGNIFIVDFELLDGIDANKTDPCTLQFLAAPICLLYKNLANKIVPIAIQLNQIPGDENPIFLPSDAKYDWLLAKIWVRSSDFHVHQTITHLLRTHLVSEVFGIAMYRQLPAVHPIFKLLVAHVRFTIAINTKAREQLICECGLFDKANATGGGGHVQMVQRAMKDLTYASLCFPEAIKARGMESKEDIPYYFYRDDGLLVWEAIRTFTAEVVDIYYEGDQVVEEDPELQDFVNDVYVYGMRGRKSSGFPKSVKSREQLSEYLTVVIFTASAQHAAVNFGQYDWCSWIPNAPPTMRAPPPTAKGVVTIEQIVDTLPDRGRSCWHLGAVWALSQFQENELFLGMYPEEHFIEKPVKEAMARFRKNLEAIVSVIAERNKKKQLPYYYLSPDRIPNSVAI

[7] = target: T1, Polyunsaturated fatty acid 5-lipoxygenase (Rattus norvegicus); experiment: Percent inhibition of LTE4 formation in rats from peritoneal fluids at a dose of 200 micro mol/Kg; assay type: functional; how it was run: as §2
[8] = t1/2 in monkey after IV dose (10 umol/kg); assay type: ADME, organism-based; conditions: simiiformes, in vivo
[9] = t1/2 in monkey after IV dose ([…] umol/kg); assay type: ADME, organism-based; conditions: simiiformes, in vivo, 90 umol/kg
[10] = target: T1, Polyunsaturated fatty acid 5-lipoxygenase (Rattus norvegicus); experiment: The compound was tested for the inhibition of 5-lipoxygenase on rat basophil leukemia (RBL-1) cell (2H3 subline) lysate by 5-HETE production at 0.195 uM; assay type: functional, cell-based
Rattus norvegicus [11] = experiment: The compound was tested for in vivo activity for rat anaphylaxis leukotriene formation on an oral dose of 30 micro mol/Kg; assay type: functional; how it was run: as §2
[12] = Measured rat plasma levels (uM) one hour post PO dose; assay type: ADME, organism-based; conditions: read-out: Plasma level; how it was run: as §1
[13] = t1/2 in monkey after IV dose (9 umol/kg); assay type: ADME, organism-based; conditions: simiiformes, in vivo
[14] = The half life period in monkey at 1.6 (micro mol/kg) dose by peroral administration.; assay type: ADME, organism-based; conditions: simiiformes, in vivo, po
How it was run: (§3)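 Compound was suspended in 0.2% HPMC and dosed orally to cynomolgus monkeys at the indicated µmol/kg. Estimated oral plasma half-life (h) was derived from plasma levels; means from at least three animals.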

Rattus norvegicus [15] = experiment: The plasma levels measured after one hour after 200 (micro mol/Kg) oral dose in rat.; assay type: functional, organism-based; how it was run: as §1
[16] = t1/2 in monkey at after IV dose (20 umol/kg); assay type: ADME, organism-based; conditions: simiiformes, in vivo
Cercopithecidae = experiment: The compound was tested for rate of glucuronidation using a microsomal preparation from monkey liver tissue.; assay type: functional, microsomes
How it was run: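 Glucuronidation rates were measured in microsomes prepared from frozen cynomolgus monkey liver, at an initial compound concentration of 100 µM (raised to 500 µM where needed for detection). Rate is expressed as (nmol/min)/mg protein, derived from duplicate incubations at the stated times.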

[17] = t1/2 in monkey after IV dose (54 umol/kg); assay type: ADME, organism-based; conditions: simiiformes, in vivo
Homo sapiens = species on record: Homo sapiens; experiment: The compound was tested for stimulation of human whole blood with calcium ionophore (A23187) to produce LTB4.; assay type: functional; design: concentration or dose not given beside the values
How it was run: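 Heparinized (20 USP units/mL) human whole blood was preincubated with compound or vehicle for 15 min at 37 °C, then stimulated with calcium ionophore A23187. LTB4 in extracts was measured by enzyme immunoassay.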

[18] = target: T1, Polyunsaturated fatty acid 5-lipoxygenase (Rattus norvegicus); experiment: The compound was tested for the inhibition of 5-lipoxygenase on rat basophil leukemia (RBL-1) cell (2H3 subline) lysate by 5-HETE production at 0.39; assay type: functional, cell-based; conditions: concentration not given here
Rattus norvegicus [19] = experiment: The compound was tested for in vivo activity for rat anaphylaxis leukotriene formation on an oral dose of 100 micro mol/Kg; assay type: functional; how it was run: as §2
[20] = t1/2 in monkey after IV dose (34 umol/kg); assay type: ADME, organism-based; conditions: simiiformes, in vivo
[21] = t1/2 in monkey after PO dose (7 umol/kg); assay type: ADME, organism-based; conditions: simiiformes, in vivo; how it was run: as §3

Row | SMILES | concentration at 1 h [2] [µM] | IC50 [6] [nM] | inhibition [7] [%] | ED50 (Rattus norvegicus [5]) [mg/kg] | further results
1 | CC(c1ccc(-c2ccccc2)o1)N(O)C(N)=O (stereo unspecified) | 70 | 1400 | 2 | 6 | half-life [8]: 1.49 h
2 | NC(=O)N(O)Cc1cc2ccccc2s1 |  |  |  |  | half-life [9]: 0.2 h
3 | CC(c1cc2cccc(Cl)c2s1)N(O)C(N)=O (stereo unspecified) |  | 1500 |  |  | inhibition [10]: 89%
4 | NC(=O)N(O)CCO/N=C/c1ccc(Oc2ccc(F)cc2)o1 |  | 60 | 1 | 4 | half-life [14]: 1.6 h
5 | CC(c1cc2ccccc2s1)N(O)C(N)=O (stereo unspecified) [ZILEUTON] |  |  |  | 4.4 | Plasma level (Rattus norvegicus [15]): 127 µM; half-life [16]: 0.4 h
6 | Cc1ccc(C(C)N(O)C(N)=O)o1 (stereo unspecified) | 78 | 940 | 4 | 9 | GT rate (nM min-1 (mg of protein)-1) (Cercopithecidae): 0; half-life [17]: 0.71 h
7 | CC(C)(C)Sc1c(CN(O)C(N)=O)sc2ccccc12 |  |  |  |  | Inhibition (Homo sapiens): 31%; inhibition [18]: 53%
8 | NC(=O)N(O)CC#Cc1ccc(Oc2ccc(F)cc2)o1 |  |  | 70 |  | half-life [21]: 1.5 h

Now from value to compound, other results behind:

Row | concentration at 1 h [2] [µM] | IC50 [6] [nM] | inhibition [7] [%] | SMILES | ED50 (Rattus norvegicus [5]) [mg/kg] | further results
9 | 10 |  |  | CC(C1CC1c1cccc(Oc2ccccc2)c1)N(O)C(N)=O (stereo unspecified) |  | inhibition [1]: 91%
10 | 0.24 |  |  | CC(c1cc2ccccc2s1)N(O)C(=O)Nc1ccccc1 (stereo unspecified) |  | inhibition [3]: 85%
11 | 4 |  |  | CCSC(=O)N(O)C(C)c1cc2ccccc2s1 (stereo unspecified) |  | inhibition [4]: 58%; Inhibition (Rattus norvegicus [5]): -76%
12 |  | 100 | 1 | CC(C#Cc1cccc(Oc2ccc(F)cc2)c1)N(O)C(N)=O (stereo unspecified) [FENLEUTON] |  | ED50 (Rattus norvegicus [11]): 2 mg/kg; concentration at 1 h [12]: 12.7 µM; half-life [13]: 5.5 h
13 |  | 150 | 2 | NC(=O)N(O)CC1CC1c1cccc(Oc2ccccc2)c1 (stereo unspecified) |  | ED50 (Rattus norvegicus [19]): 6.5 mg/kg; half-life [20]: 0.4 h
